Here are results for 2 compounds from ChEMBL document CHEMBL4033670, “Synthesis, characterization, molecular docking and in vitro antimalarial properties of new carboxamides bearing sulphonamide” (Eur J Med Chem, 2017).

Common to all, as to format: functional
The nature of test [1]: Antioxidant activity assessed as inhibition of DPPH radical generation at 0.04 mg/ml after 20 mins under dark condition by UV-Visible spectrophotometric analysis relative to control. In general terms: Loss of DPPH colour is used to gauge radical scavenging.
A short description of test [2]: Antioxidant activity assessed as inhibition of DPPH radical generation at 0.05 mg/ml after 20 mins under dark condition by UV-Visible spectrophotometric analysis relative to control.
The nature of test [3]: Antioxidant activity assessed as inhibition of DPPH radical generation at 0.03 mg/ml after 20 mins under dark condition by UV-Visible spectrophotometric analysis relative to control.
Test [4] can be described thus: Antioxidant activity assessed as DPPH radical scavenging activity after 20 mins under dark condition by UV-Visible spectrophotometric analysis. In a few lines: (§1)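 Test compounds were made up in ethanol at 1.0, 2.0, 3.0, 4.0 and 5.0 mg/mL (solution concentrations before mixing). 1 mL of each was shaken with 4 mL of 0.1 mM ethanolic DPPH and kept in the dark at room temperature for 20 min. The decrease in A517 was read against an ethanol baseline. A DPPH blank had no compound. Scavenging % = [(Ac − As)/Ac] × 100.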

Test [5] can be described thus: Antioxidant activity assessed as inhibition of DPPH radical generation at 0.02 mg/ml after 20 mins under dark condition by UV-Visible spectrophotometric analysis relative to control.
Test [6] can be described thus: Antioxidant activity assessed as inhibition of DPPH radical generation at 0.01 mg/ml after 20 mins under dark condition by UV-Visible spectrophotometric analysis relative to control.
Test [7] can be described thus: Antioxidant activity assessed as inhibition of DPPH radical generation at 3 mg/ml after 20 mins under dark condition by UV-Visible spectrophotometric analysis relative to control. In outline:
as §1

A short description of test [8]: Antioxidant activity assessed as inhibition of DPPH radical generation at 2 mg/ml after 20 mins under dark condition by UV-Visible spectrophotometric analysis relative to control. In a few lines:
as §1

Test [9] can be described thus: Antioxidant activity assessed as inhibition of DPPH radical generation at 5 mg/ml after 20 mins under dark condition by UV-Visible spectrophotometric analysis relative to control. In outline:
as §1

Test [10] is described as follows: Antioxidant activity assessed as inhibition of DPPH radical generation at 4 mg/ml after 20 mins under dark condition by UV-Visible spectrophotometric analysis relative to control. In outline:
as §1

A further test deals with Plasmodium falciparum. Kind of test: Antimalarial activity against ring stage chloroquine-resistant Plasmodium falciparum W2 preincubated for 48 hrs measured after 48 hrs in presence of 10% human serum by YOYO-1 dye-based FACS analysis. In a few lines:
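Sorbitol-synchronized ring-stage W2 parasites at 0.1% parasitemia grown 48 h in RPMI-1640 + 10% human serum under 3% O2/6% CO2/91% N2 with inhibitors (from 1000× DMSO stocks), no media change. Fixed 48 h in 1% formaldehyde/PBS pH 7.4 at room temperature. Stained with 1 nM YOYO-1 in 0.1% Triton X-100/PBS. Parasitemia read by flow cytometry.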
On the technique in general: Flow cytometry measures light scatter and fluorescence of single cells or particles in a stream.

A short description of test [11]: Antioxidant activity assessed as inhibition of DPPH radical generation at 1 mg/ml after 20 mins under dark condition by UV-Visible spectrophotometric analysis relative to control. In a few lines: as §1

For the compound `O=C1O[C@H]([C@@H](O)CO)C(O)=C1O` [ASCORBIC ACID], the inhibition in test [1] is 30%; in test [2] it was 40%; in test [3], 25%; in test [5], 20%; in test [6] it was 15%. Moreover, the IC50 in test [4] was found to be 0.34 mM.

For `CC(=O)c1ccc(NC(=O)C(C(C)C)N(C(=O)c2ccccc2)S(=O)(=O)c2ccccc2)cc1` (stereo not drawn), the inhibition worked out at 47.5% in test [7]; 41.3% in [8]; 54.2% in [9]; 52.2% in [10]; 32.1% in test [11]. For the same compound, in test [4], the IC50 was 13 mM. In addition, the MIC99 in the test on Plasmodium falciparum turned out to be 1.7 µM.

What is called inhibition is the share of the control response that was lost under treatment. Usually IC50 stands for the concentration needed to halve the response being measured. The term MIC99 denotes an inhibitory concentration at the 99% level, which refers to growth in some studies and to a panel of isolates in others.
